Assay results from ChEMBL document CHEMBL3739273, “Synthesis, biological activity evaluation and molecular docking studies of novel coumarin substituted thiazolyl-3-aryl-pyrazole-4-carbaldehydes” (Bioorg Med Chem Lett, 2015).
Values after ≈ are worked out from the molar mass of the structure shown. Active and inactive are the calls of the source. The rule behind the calls is not given here.

Tests used:
Bacillus spizizenii [1] = experiment: Antibacterial activity against Bacillus subtilis ATCC 6633 after 24 hrs by microtiter plate method; format: functional; details: ATCC 6633, 24 h
In short: (§1)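 Test concentrations reported in µg/mL. Gentamycin sulfate and ampicillin were the reference drugs.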

Escherichia coli [2] = experiment: Bactericidal activity against Escherichia coli ATCC 8739 after 24 hrs; format: functional; details: ATCC 8739, 24 h, read-out: MBC99.9
In short: (§2)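 MBC determined by a standard MBC protocol alongside the MIC, with values in µg/mL. Gentamycin sulfate and ampicillin were the references.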

Escherichia coli [3] = experiment: Antibacterial activity against Escherichia coli ATCC 8739 assessed as growth inhibition at 100 ug/ml after 24 hrs by agar well diffusion method; format: functional
In short: (§3)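 Agar well diffusion. Compounds were tested at 10, 20, 100, 200 and 300 µg/mL, and the zone of inhibition was measured in mm. Gentamycin sulfate was the reference drug.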

Bacillus cereus [4] = experiment: Bactericidal activity against Bacillus cereus ATCC 14579 after 24 hrs; format: functional; details: ATCC 14579, 24 h, read-out: MBC99.9; in short: as §2
Proteus vulgaris [5] = experiment: Antibacterial activity against Proteus vulgaris ATCC 13315 assessed as growth inhibition at 100 ug/ml after 24 hrs by agar well diffusion method; format: functional; in short: as §3
MCF7 = experiment: Anticancer activity against human MCF7 cells assessed as cell viability after 48 hrs by MTT assay; format: functional, cell-based; details: MCF7, 48 h
In short: (§4)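 MTT cytotoxicity assay in human DU-145 prostate, MCF-7 breast and HeLa cervical cancer cell lines. Doxorubicin was the reference drug.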

Escherichia coli [6] = experiment: Antibacterial activity against Escherichia coli ATCC 8739 after 24 hrs by microtiter plate method; format: functional; details: ATCC 8739, 24 h; in short: as §1
Proteus vulgaris [7] = experiment: Bactericidal activity against Proteus vulgaris ATCC 13315 after 24 hrs; format: functional; details: ATCC 13315, 24 h, read-out: MBC99.9; in short: as §2
Klebsiella pneumoniae [8] = experiment: Antibacterial activity against Klebsiella pneumoniae ATCC 43816 assessed as growth inhibition at 100 ug/ml after 24 hrs by agar well diffusion method; format: functional; in short: as §3
Staphylococcus aureus [9] = experiment: Antibacterial activity against methicillin-resistant Staphylococcus aureus NCTC 13616 after 24 hrs by microtiter plate method; format: functional; details: NCTC 13616, 24 h
Staphylococcus aureus [10] = experiment: Antibacterial activity against methicillin-resistant Staphylococcus aureus NCTC 13616 assessed as growth inhibition at 100 ug/ml after 24 hrs by agar well diffusion method; format: functional, organism-based
In short: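 Agar well diffusion assay with compounds applied to wells at several concentrations, including the 100 level reported here. The zone of inhibition was measured in mm. Gentamycin sulfate was the standard drug.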

Bacillus spizizenii [11] = experiment: Antibacterial activity against Bacillus subtilis ATCC 6633 assessed as growth inhibition at 100 ug/ml after 24 hrs by agar well diffusion method; format: functional, organism-based; in short: as §3
Klebsiella pneumoniae [12] = experiment: Bactericidal activity against Klebsiella pneumoniae ATCC 43816 after 24 hrs; format: functional; details: ATCC 43816, 24 h, read-out: MBC99.9; in short: as §2
Bacillus spizizenii [13] = experiment: Bactericidal activity against Bacillus subtilis ATCC 6633 after 24 hrs; format: functional; details: ATCC 6633, 24 h, read-out: MBC99.9; in short: as §2
Cytochrome P450 2A6 = target: T1, Cytochrome P450 2A6 (Homo sapiens, UniProt P11509); experiment: Inhibition of human microsomal CYP2A6; format: ADME
T1 sequence (P11509 whole entry): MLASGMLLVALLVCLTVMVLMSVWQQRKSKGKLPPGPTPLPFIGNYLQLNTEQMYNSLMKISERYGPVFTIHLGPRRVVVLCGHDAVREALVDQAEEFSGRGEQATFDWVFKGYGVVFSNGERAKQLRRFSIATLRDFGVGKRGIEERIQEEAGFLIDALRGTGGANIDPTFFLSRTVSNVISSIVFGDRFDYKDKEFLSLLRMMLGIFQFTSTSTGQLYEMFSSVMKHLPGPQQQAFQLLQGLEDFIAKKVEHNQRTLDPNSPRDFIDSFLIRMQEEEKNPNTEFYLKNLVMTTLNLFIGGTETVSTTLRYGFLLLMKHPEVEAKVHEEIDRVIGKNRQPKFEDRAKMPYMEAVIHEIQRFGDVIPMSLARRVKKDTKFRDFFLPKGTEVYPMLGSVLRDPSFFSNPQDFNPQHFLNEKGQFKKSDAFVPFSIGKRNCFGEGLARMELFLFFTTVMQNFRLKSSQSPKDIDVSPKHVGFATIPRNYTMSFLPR

[14] = n-Octanol-phosphate buffer partition coefficient, log P of the compound at pH 7.4 after 30 mins by shake flask method; format: physicochemical
In short: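 Shake-flask partition between n-octanol and 50 mM phosphate buffer, pH 7.4. P calculated and expressed as logP.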

Bacillus cereus [15] = experiment: Antibacterial activity against Bacillus cereus ATCC 14579 after 24 hrs by microtiter plate method; format: functional; details: ATCC 14579, 24 h; in short: as §1
Bacillus cereus [16] = experiment: Antibacterial activity against Bacillus cereus ATCC 14579 assessed as growth inhibition at 100 ug/ml after 24 hrs by agar well diffusion method; format: functional; in short: as §3
HeLa [17] = experiment: Anticancer activity against human HeLa cells assessed as cell viability at 10 uM after 48 hrs by MTT assay; format: functional, cell-based
Proteus vulgaris [18] = experiment: Antibacterial activity against Proteus vulgaris ATCC 13315 after 24 hrs by microtiter plate method; format: functional; details: ATCC 13315, 24 h; in short: as §1
HeLa [19] = experiment: Anticancer activity against human HeLa cells assessed as cell viability after 48 hrs by MTT assay; format: functional, cell-based; in short: as §4
[20] = Anticancer activity against human DU145 cells assessed as cell viability after 48 hrs by MTT assay; format: functional, cell-based; details: DU-145, 48 h; in short: as §4
Staphylococcus aureus [21] = experiment: Bactericidal activity against methicillin-resistant Staphylococcus aureus NCTC 13616 after 24 hrs; format: functional; details: NCTC 13616, 24 h, read-out: MBC99.9
In short: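 MBC determined by a standard MBC protocol run alongside the MIC determination. Gentamycin sulfate and ampicillin served as reference drugs.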

Klebsiella pneumoniae [22] = experiment: Antibacterial activity against Klebsiella pneumoniae ATCC 43816 after 24 hrs by microtiter plate method; format: functional; details: ATCC 43816, 24 h; in short: as §1

Compound	MIC (Bacillus spizizenii [1])	MBC (Escherichia coli [2])	MBC (Bacillus cereus [4])	IC50 (MCF7)	MIC (Escherichia coli [6])	MBC (Proteus vulgaris [7])	MIC (Staphylococcus aureus [9])	growth inhibition (GI) (Staphylococcus aureus [10])	growth inhibition (GI) (Bacillus spizizenii [11])	MBC (Klebsiella pneumoniae [12])	MBC (Bacillus spizizenii [13])	Ki (Cytochrome P450 2A6)	logD at 0.5 h [14]	MIC (Bacillus cereus [15])	growth inhibition (GI) (Bacillus cereus [16])	MIC (Proteus vulgaris [18])	IC50 (HeLa [19])	IC50 [20]	MBC (Staphylococcus aureus [21])	MIC (Klebsiella pneumoniae [22])	other results
O=Cc1cn(-c2nc(-c3cc4cc(Br)ccc4oc3=O)cs2)nc1-c1ccc(Cl)cc1	120 µg/mL (≈ 233 µM)	230 µg/mL (≈ 449 µM)	170 µg/mL (≈ 332 µM)	85 µM	118 µg/mL (≈ 229 µM)	250 µg/mL (≈ 488 µM)	123 µg/mL (≈ 240 µM)	Active	Active	172 µg/mL (≈ 335 µM)	175 µg/mL (≈ 341 µM)	13.2 nM	3.07	115 µg/mL (≈ 224 µM)	Active	128 µg/mL (≈ 249 µM)	9.46 µM	22.3 µM	185 µg/mL (≈ 361 µM)	115 µg/mL (≈ 224 µM)	growth inhibition (GI) (Escherichia coli [3]): Active; growth inhibition (GI) (Proteus vulgaris [5]): Active; growth inhibition (GI) (Klebsiella pneumoniae [8]): Active; growth inhibition (GI) (HeLa [17]): Active
O=Cc1cn(-c2nc(-c3cc4cc(Br)cc(Br)c4oc3=O)cs2)nc1-c1ccccc1	118 µg/mL (≈ 212 µM)	170 µg/mL (≈ 305 µM)	240 µg/mL (≈ 431 µM)	22.2 µM	116 µg/mL (≈ 207 µM)	240 µg/mL (≈ 431 µM)	117 µg/mL (≈ 210 µM)	Active	Active	240 µg/mL (≈ 431 µM)	240 µg/mL (≈ 431 µM)	3.41 nM	3.11	119 µg/mL (≈ 214 µM)	Active	120 µg/mL (≈ 215 µM)	13.7 µM	28 µM	175 µg/mL (≈ 314 µM)	119 µg/mL (≈ 214 µM)	growth inhibition (GI) (Escherichia coli [3]): Active; growth inhibition (GI) (Proteus vulgaris [5]): Active; growth inhibition (GI) (Klebsiella pneumoniae [8]): Active
O=Cc1cn(-c2nc(-c3cc4cc(Br)ccc4oc3=O)cs2)nc1-c1ccccc1	125 µg/mL (≈ 261 µM)	240 µg/mL (≈ 502 µM)	260 µg/mL (≈ 544 µM)	18.2 µM	118 µg/mL (≈ 247 µM)	250 µg/mL (≈ 523 µM)	116 µg/mL (≈ 243 µM)	Active	Active	175 µg/mL (≈ 366 µM)	250 µg/mL (≈ 523 µM)	6.02 nM	3.3	129 µg/mL (≈ 270 µM)	Active	124 µg/mL (≈ 259 µM)	11 µM	35 µM	175 µg/mL (≈ 366 µM)	117 µg/mL (≈ 244 µM)	growth inhibition (GI) (Escherichia coli [3]): Active; growth inhibition (GI) (Proteus vulgaris [5]): Active; growth inhibition (GI) (Klebsiella pneumoniae [8]): Active
O=Cc1cn(-c2nc(-c3cc4c(ccc5ccccc54)oc3=O)cs2)nc1-c1ccccc1	123 µg/mL (≈ 273 µM)	260 µg/mL (≈ 578 µM)	275 µg/mL (≈ 612 µM)	39.5 µM	133 µg/mL (≈ 295 µM)	300 µg/mL (≈ 667 µM)	135 µg/mL (≈ 300 µM)	–	–	225 µg/mL (≈ 501 µM)	240 µg/mL (≈ 534 µM)	0.057 nM	3.54	139 µg/mL (≈ 309 µM)	–	150 µg/mL (≈ 334 µM)	13.1 µM	11.9 µM	270 µg/mL (≈ 601 µM)	150 µg/mL (≈ 334 µM)	–
O=Cc1cn(-c2nc(-c3cc4cc(Cl)cc(Cl)c4oc3=O)cs2)nc1-c1ccc(Cl)cc1	111 µg/mL (≈ 220 µM)	220 µg/mL (≈ 438 µM)	220 µg/mL (≈ 438 µM)	21.7 µM	111 µg/mL (≈ 221 µM)	225 µg/mL (≈ 448 µM)	112 µg/mL (≈ 224 µM)	Active	Active	155 µg/mL (≈ 308 µM)	165 µg/mL (≈ 328 µM)	2.7 nM	3	112 µg/mL (≈ 223 µM)	Active	113 µg/mL (≈ 225 µM)	10.3 µM	30.9 µM	225 µg/mL (≈ 448 µM)	105 µg/mL (≈ 209 µM)	–
O=Cc1cn(-c2nc(-c3cc4cc(Cl)ccc4oc3=O)cs2)nc1-c1ccc(Cl)cc1	112 µg/mL (≈ 240 µM)	250 µg/mL (≈ 534 µM)	165 µg/mL (≈ 352 µM)	18.7 µM	126 µg/mL (≈ 270 µM)	260 µg/mL (≈ 555 µM)	134 µg/mL (≈ 286 µM)	Active	Active	240 µg/mL (≈ 512 µM)	165 µg/mL (≈ 352 µM)	16.6 nM	3.06	111 µg/mL (≈ 237 µM)	Active	131 µg/mL (≈ 279 µM)	9.51 µM	14.9 µM	265 µg/mL (≈ 566 µM)	117 µg/mL (≈ 251 µM)	growth inhibition (GI) (Escherichia coli [3]): Active; growth inhibition (GI) (Proteus vulgaris [5]): Active; growth inhibition (GI) (Klebsiella pneumoniae [8]): Active; growth inhibition (GI) (HeLa [17]): Active
